Drawing on ChEMBL document CHEMBL1148287, “Design of potent, selective, and orally bioavailable inhibitors of cysteine protease cathepsin k” (J Med Chem, 2004), this text covers Ratio and IC50 for 28 compounds.

pIC50: −log10 of the molar value.

Experiment [1] is described as follows: Selectivity ratio between IC50 against Cathepsin S and IC50 against Cathepsin K. In short, it runs like this:
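Recombinant human cathepsin S was run with Cbz-Val-Val-Arg-AMC at 10 μM final (Km >100 μM); human cathepsin K used Cbz-Phe-Arg-AMC at 10 μM. Both were in pH 5.5 sodium acetate with 10 mM DTT, 120 mM NaCl and 10% DMSO at 30 °C, with AMC fluorescence progress curves over 2.3 h. The ratio was taken from the fitted IC50s.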

Experiment [2] has as its target T1, Cathepsin K (Homo sapiens, UniProt P43235).
T1 sequence (P43235 whole entry): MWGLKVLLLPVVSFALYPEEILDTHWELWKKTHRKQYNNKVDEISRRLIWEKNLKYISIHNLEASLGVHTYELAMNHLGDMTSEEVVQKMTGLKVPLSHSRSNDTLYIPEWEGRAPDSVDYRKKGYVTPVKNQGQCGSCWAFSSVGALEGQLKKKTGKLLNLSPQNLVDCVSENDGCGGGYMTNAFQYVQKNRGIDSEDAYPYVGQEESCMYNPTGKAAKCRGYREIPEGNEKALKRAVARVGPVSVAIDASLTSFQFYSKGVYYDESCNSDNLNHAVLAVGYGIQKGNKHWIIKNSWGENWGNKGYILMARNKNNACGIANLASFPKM
The experiment is described as follows: Concentration required to inhibit 50% of cysteine protease cathepsin K of human. The method, boiled down:
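Reactions were started by adding inhibitor plus substrate to enzyme. AMC fluorescence (ex 360/em 440) progress curves were followed over 2.3 h at varied inhibitor concentrations. IC50 was fitted as rate = Vmax/(1+[I]/IC50).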

In experiment [3] the target is T2, Cathepsin K (Rattus norvegicus, UniProt O35186).
T2 sequence (O35186 whole entry): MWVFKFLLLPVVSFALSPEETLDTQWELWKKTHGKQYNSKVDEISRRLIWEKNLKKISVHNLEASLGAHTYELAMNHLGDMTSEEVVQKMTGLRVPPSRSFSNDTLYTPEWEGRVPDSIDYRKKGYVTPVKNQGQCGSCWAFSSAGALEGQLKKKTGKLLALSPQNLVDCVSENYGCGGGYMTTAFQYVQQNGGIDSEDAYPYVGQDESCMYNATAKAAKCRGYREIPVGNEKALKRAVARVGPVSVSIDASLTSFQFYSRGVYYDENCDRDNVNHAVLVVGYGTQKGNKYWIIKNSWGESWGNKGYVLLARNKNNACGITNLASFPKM
The experiment is described as follows: Inhibition of cysteine protease cathepsin K of rat.

As to `CCCC[C@H](NC(=O)OC(C(C)C)C(C)C)C(=O)C(=O)Nc1cc(C)[nH]n1`, the Ratio in experiment [1] is 4.6.

The term pIC50 denotes the IC50 on a negative log10 scale, so that one unit is a factor of ten. Turning to `CC(C)C(OC(=O)NCC(=O)C(=O)NCc1cccs1)C(C)C`, the pIC50 on Cathepsin K [2] is 4.92.

As to `CC(C)C[C@H](NC(=O)OC(C(C)C)C(C)C)C(=O)C(=O)NCc1cccs1`, at Cathepsin K [2], the pIC50 was 7.62. This pIC50 is 2.70 log units higher than that of the compound before.

`CCCC[C@H](NC(=O)OC(C(C)C)C(C)C)C(=O)C(=O)Nc1[nH]ncc1C(=O)OCC` gave a pIC50 at Cathepsin K [2] of 8.77. Further, in experiment [1], the Ratio turned out to be 3.6.

`CC(C)C(OC(=O)N[C@@H](C)C(=O)C(=O)NCc1cccs1)C(C)C` had a pIC50 on Cathepsin K [2] of 6.44.

As for `CC(C)C(OC(=O)N[C@@H](Cc1ccccc1)C(=O)C(=O)NCc1cccs1)C(C)C`, the pIC50 at Cathepsin K [2] was 7.57.

For `CCCC[C@H](NC(=O)OC(C(C)C)C(C)C)C(=O)C(=O)Nc1ccc2ccccc2n1`, the negative-log IC50 (pIC50) against Cathepsin K [2] is 6.60.

Compound `CCCC[C@H](NC(=O)OC(C(C)C)C(C)C)C(=O)C(=O)NCc1cccs1` had a pIC50 on Cathepsin K [2] of 8.04. This pIC50 is 1.44 log units higher than that of the compound before.

For `CCCC[C@H](NC(=O)OC(C(C)C)C(C)C)C(=O)C(=O)Nc1cc2ccccc2cn1`, the pIC50 on Cathepsin K [2] is 8.32.

Take `CCCC[C@H](NC(=O)OC(C(C)C)C(C)C)C(=O)C(=O)Nc1ccnn1CC`: the results for the negative-log IC50 (pIC50) against Cathepsin K [2] and against Cathepsin K [3] were 7.59 and 5.82, respectively.

In the case of `CCCC[C@H](NC(=O)OC(C(C)C)C(C)C)C(=O)C(=O)Nc1cccnc1`, the negative-log IC50 (pIC50) against Cathepsin K [2] was 7.02.

Take `CC(C)C(OC(=O)N[C@@H](CC1CCCCC1)C(=O)C(=O)NCc1cccs1)C(C)C`: the pIC50 on Cathepsin K [2] is 7.85.

As for `CCCC[C@H](NC(=O)OC(C(C)C)C(C)C)C(=O)C(=O)Nc1[nH]ncc1C#N`, the negative logarithm of the IC50 (pIC50) against Cathepsin K [2] is 9.04. Further, the Ratio in experiment [1] came to 3.6.

`CCCC[C@H](NC(=O)OC(C(C)C)C(C)C)C(=O)C(=O)Nc1cc(C)n[nH]1` had a pIC50 against Cathepsin K [2] of 9.15.

As for `CCCC[C@H](NC(=O)OC(C(C)C)C(C)C)C(=O)C(=O)Nc1cnccn1`, the negative logarithm of the IC50 (pIC50) against Cathepsin K [2] is 7.28. Compared with the last compound, the pIC50 is 1.87 log units lower.

`CCCC[C@H](NC(=O)OC(C(C)C)C(C)C)C(=O)C(=O)Nc1[nH]nc2cccc(F)c12`: the pIC50 on Cathepsin K [2] was 9.59. Also, in experiment [1], the Ratio amounted to 2.3.

On to `CCCC[C@H](NC(=O)OC(C(C)C)C(C)C)C(=O)C(=O)Nc1cc(-c2ccccc2)n[nH]1`, for which the values for the negative-log IC50 (pIC50) against Cathepsin K [2] and against Cathepsin K [3] were 9.19 and 7.92, respectively.

`CCCC[C@H](NC(=O)OC(C(C)C)C(C)C)C(=O)C(=O)N[C@H](C)c1ccccc1` had a pIC50 at Cathepsin K [2] of 8.60.

For `CCCC[C@H](NC(=O)OC(C(C)C)C(C)C)C(=O)C(=O)Nc1ccnn1CCC(C)(C)C`, the results for the negative logarithm of the IC50 (pIC50) against Cathepsin K [2] and on Cathepsin K [3] were 7.21 and 5.80, respectively.

Turning to `CC(C)C(OC(=O)N[C@H](C(=O)C(=O)NCc1cccs1)C(C)C)C(C)C`, the negative-log IC50 (pIC50) on Cathepsin K [2] is 7.33.

Take `CCCC[C@H](NC(=O)OC(C(C)C)C(C)C)C(=O)C(=O)Nc1ccnn1C1CCCCC1`: the pIC50 at Cathepsin K [2] was 7.66; at Cathepsin K [3], 5.92.

Regarding `CCCC[C@H](NC(=O)OC(C(C)C)C(C)C)C(=O)C(=O)Nc1ccn(C)n1`, the negative logarithm of the IC50 (pIC50) on Cathepsin K [2] is 9.39; against Cathepsin K [3] it was 7.96.

`CCCC[C@H](NC(=O)OC(C(C)C)C(C)C)C(=O)C(=O)Nc1ccon1`: the pIC50 at Cathepsin K [2] is 8.29.

Consider `CCCC[C@H](NC(=O)OC(C(C)C)C(C)C)C(=O)C(=O)Nc1ccnn1C1CCCC1`, for which the negative logarithm of the IC50 (pIC50) at Cathepsin K [2] was 7.70; against Cathepsin K [3] it was 5.96.

As to `CCCC[C@H](NC(=O)OC(C(C)C)C(C)C)C(=O)C(=O)Nc1ccnn1C(C)C`, the negative logarithm of the IC50 (pIC50) is 7.77 on Cathepsin K [2] and 6.00 against Cathepsin K [3].

Turning to `CCCC[C@H](NC(=O)OC(C(C)C)C(C)C)C(=O)C(=O)Nc1ccnn1-c1ccccc1`, the negative-log IC50 (pIC50) at Cathepsin K [2] was 7.82; against Cathepsin K [3], 6.10.

For the compound `CCCC[C@H](NC(=O)OC(C(C)C)C(C)C)C(=O)C(=O)Nc1[nH]ncc1Br`, on Cathepsin K [2], the pIC50 is 9.62. In addition, the Ratio in experiment [1] amounted to 4.2.

Turning to `CCC(C)[C@H](NC(=O)OC(C(C)C)C(C)C)C(=O)C(=O)NCc1cccs1` (stereo not given in full), the negative logarithm of the IC50 (pIC50) on Cathepsin K [2] was 7.06.
